Results gathered from unrelated publications.
Protocols differ between the studies behind these lines.
Observed: cell growth or viability

N[C@@H]1CCCN(c2c(/C=C3\SC(=O)NC3=O)cccc2-c2ccccc2)C1
GI50 (KMS-11; thymidine uptake): 4.67 µM

Cn1nnc2c(C(N)=O)ncn2c1=O
EC50 (BGC-823): > 1000 µM

N[C@@H](CC(=O)N1CCN(C(c2ccc(F)cc2)c2ccc(F)cc2)CC1)C(=O)N1Cc2ccccc2C1
IC50 (HEL; ATP luminescence; 48 h): 31.7 µM

CCCCCCCCCCCCNC(=S)NCCCC[C@H](NS(C)(=O)=O)C(=O)N[C@@H](C)C(=O)N[C@@H](CCCNC(=N)N)C(N)=O
EC50 (HeLa; MTT; 72 h): 28.9 to 39.1 µM

CC(C)C[C@H](NC(=O)[C@H](Cc1ccccc1)NC(=O)c1cnccn1)B(O)O
IC50 (U2OS; ATP luminescence): 0.011 µM

COc1ccc(-c2ccc(-c3ccc(C(=N)N)nc3)s2)cc1Cl
GI50 (Hs-578T; SRB): 1.85 µM

NCCOc1cc(NC(=O)c2cc(OCc3ccc(F)cc3)cc(C(=O)Nc3cc(OCCN)c4ccccc4n3)n2)nc2ccccc12
IC50 (U2OS; ATP luminescence; 72 h): 5.6 µM

COc1cc(-c2ccc(-c3ccc(C(=N)N)nc3)s2)cc(OC)c1OC
GI50 (SK-MEL-2; SRB): 2.09 µM

Cc1ccc(NC(=O)c2ccc(CN3CCN(C)CC3)cc2)cc1Nc1nccc(-c2cccnc2)n1
inhibition (HeLa; MTT; 1 µM; 48 h): 11%

COc1cccc(Oc2ccccc2NC(=O)CNC(=O)c2cccc3ccccc23)c1
GI50 (Hs-578T; SRB; 48 h): 0.38 µM

CC[C@@H](C)[C@H](N)C(=O)N1Cc2ccccc2C1
IC50 (NB-4; ATP luminescence; 48 h): 1.5 µM

COc1ccc(-c2ccc(-c3ccc(C(=N)N)nc3)s2)cc1
GI50 (Hs-578T; SRB): 1.82 µM

O=C1Nc2ccccc2C1=NNc1nnc2n1N=C(c1ccccc1)CS2
inhibition (Hs-578T; SRB; 10 µM): 28%
